Assay results from publication PMC9053608 (RSC Advances, 2020).
Marks after values point to notes of the source that are not given here. Ends that are not written are not given here.

Key:
[1] = tested on: young human fibroblast primary cell culture; assay: MTT cytotoxicity assay; assay type: cell-based; details: 37 °C, 5% FBS, mean ± SD (n = 3); for Cellular Viability (%), Fibroblast cells, 2 h: peptide 200 μg mL−1, 2 h; for Cellular Viability (%), Fibroblast cells, 24 h: peptide 200 μg mL−1, 24 h; for Cellular Viability (%), Fibroblast cells, 48 h: peptide 200 μg mL−1, 48 h
Summary of the method: (§1)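 Cells (1 × 10^4 per well) adhered for 14 h at 37 °C in humidified 5% CO2. Medium was then replaced with equal volumes of supplemented RPMI (10%) and peptide solution (200–6.25 μg mL−1), giving 5% final FBS. After 2, 24 or 48 h, MTT (5 mg mL−1 stock) was added for 4 h at 37 °C. Formazan was dissolved in DMSO and read at A570; mean ± S.D., n = 3.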

[2] = tested on: MDA-MB-468 cells; assay: Morphologic changes by phase-contrast microscopy; assay type: cell-based, human; details: phase-contrast microscopy 20×, peptide at 134,61 μM, 24 h
Summary of the method: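 MDA-MB-468 cells (ATCC HTB-132), 1 × 10^4 per well, were allowed to adhere for 14 h at 37 °C in 5% CO2. Medium was then replaced with supplemented RPMI plus test compound, giving 5% FBS final. Plates were incubated at 37 °C in 5% CO2, and cells were photographed before MTT addition. Untreated cells were recorded alongside.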

[3] = tested on: S. aureus ATCC 25923; assay: Antibacterial activity, microdilution assay; assay type: cell-based; details: microdilution (CLSI), 96-well, 24 h at 37 °C, absorbance 620 nm, n = 2
Summary of the method: (§2)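 MIC by CLSI broth microdilution. Peptide solutions at 200, 100, 50, 25, 12.5 and 6.2 μg mL−1 were mixed 9:1 with bacterial inoculum (5 × 10^6 CFU mL−1). Plates were incubated 24 h at 37 °C and read at A620. […] Duplicate runs (n = 2).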

[4] = tested on: breast cancer cell line MDA-MB-468; assay: MTT cytotoxicity assay; assay type: cell-based, human; details: 37 °C, 5% FBS, mean ± SD (n = 3); for Cellular Viability (%), MDA-MB-468 cells, 2 h: peptide 200 μg mL−1, 2 h; for Cellular Viability (%), MDA-MB-468 cells, 24 h: peptide 200 μg mL−1, 24 h; for Cellular Viability (%), MDA-MB-468 cells, 48 h: peptide 200 μg mL−1, 48 h
Summary of the method: as §1

[5] = tested on: E. coli ATCC 25922; assay: Antibacterial activity, microdilution assay; assay type: cell-based; details: microdilution (CLSI), 96-well, 24 h at 37 °C, absorbance 620 nm, n = 2
Summary of the method: as §2

MIC, S. aureus ATCC 25923 [3] | MIC, E. coli ATCC 25922 [5] | Substance | Cellular Viability (%), Fibroblast cells, 2 h [1] | Cellular Viability (%), Fibroblast cells, 24 h [1] | Cellular Viability (%), Fibroblast cells, 48 h [1] | morphological changes in MDA-MB-468 cells [2] | Cellular Viability (%), MDA-MB-468 cells, 2 h [4] | Cellular Viability (%), MDA-MB-468 cells, 24 h [4] | Cellular Viability (%), MDA-MB-468 cells, 48 h [4]
146 µM | 37 µM | RWQWRWQAR-NH2 [Peptide A8] | 100 ± 1 ^a % | 94 ± 1 ^a % | 85 ± 4 ^a % | significant morphological changes associated with the cytotoxic effect were not observed | 69 ± 5% | 62 ± 5% | 61 ± 6%
143 µM | 143 µM | RWQWRWQWA-NH2 [Peptide A9] | 100 ± 4 ^a % | 98 ± 3 ^a % | 100 ± 3 ^a % | – | 64 ± 7% | 55 ± 6% | 65 ± 7%
143 µM | – | RWQWAWQWR-NH2 [Peptide A5] | 99 ± 1 ^a % | 81 ± 1 ^b % | 82 ± 1 ^a % | morphological changes were observed, acquiring rounded forms | 71 ± 8% | 62 ± 7% | 64 ± 4%
146 µM | 146 µM | RAQWRWQWR-NH2 [Peptide A2] | 100 ± 2 ^a % | 94 ± 2 ^a % | 87 ± 2 ^a % | significant morphological changes associated with the cytotoxic effect were not observed | 62 ± 4% | 63 ± 4% | 58 ± 6%
140 µM | 18 µM | RWQWRWAWR-NH2 [Peptide A7] | 96 ± 5 ^a % | 100 ± 1 ^a % | 79 ± 5 ^a % | morphological changes were observed, acquiring rounded forms | 59 ± 6% | 57 ± 3% | 56 ± 1%

Substance | MIC, S. aureus ATCC 25923 [3] | MIC, E. coli ATCC 25922 [5] | Cellular Viability (%), Fibroblast cells, 2 h [1] | Cellular Viability (%), Fibroblast cells, 24 h [1] | Cellular Viability (%), Fibroblast cells, 48 h [1] | morphological changes in MDA-MB-468 cells [2] | Cellular Viability (%), MDA-MB-468 cells, 2 h [4] | Cellular Viability (%), MDA-MB-468 cells, 24 h [4] | Cellular Viability (%), MDA-MB-468 cells, 48 h [4]
RWQWRAQWR-NH2 [Peptide A6] | – | 37 µM | 100 ± 2 ^a % | 88 ± 2 ^a % | 79 ± 4 ^a % | significant morphological changes associated with the cytotoxic effect were not observed | 55 ± 6% | 49 ± 5% | 52 ± 5%
